One data set concerns uterus weight response. Details: species or system rat. The conditions noted are these: predicted and in vivo BMDL50 to BMDU50, rats. Summed up: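 Generic rat PBK models used for reverse dosimetry of MCF-7 proliferation and YES concentration-response data. In vitro concentrations corrected for unbound fraction (RED in assay medium and rat serum; 10% FBS medium taken as half the 5% FBS fub), then converted to blood concentrations and dose levels. Literature uterotrophic data: absolute uterus weight increase, not body-weight normalised. BMR 50% over control; BMD50 with 95% BMDL50–BMDU50.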

Data set [1] is classed as in vitro ADME. The conditions noted are these: bovine; for recovery: in vitro MCF-7 proliferation assay medium containing 5% FBS; for fraction unbound: in vitro proliferation assay medium with 5% FBS.
A short description of data set [2]: Rapid equilibrium dialysis, fraction unbound in rat serum. The data set is classed as in vitro ADME. As to conditions: for recovery: rat serum; for fraction unbound: serum. For orientation: Equilibrium dialysis compares concentrations on both sides of a semipermeable membrane.
A short description of data set [3]: Generic PBK model evaluation: predicted versus reported Cmax in rat blood. The conditions noted are these: oral administration, rats. A digest of the protocol:
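The generic PBK model predicted parent-compound blood concentration–time curves after single oral dosing in rats, using partition coefficients calculated from log Pow and hepatic clearance from rat liver S9. Doses matched those of the published in vivo kinetic studies. Predicted Cmax was compared with literature blood data, and the difference was expressed as a fold value.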

Data set [4] can be described thus: Hepatic clearance by substrate depletion in rat liver S9. It is filed as in vitro ADME. The conditions noted are these: Sprague-Dawley, liver S9, pH 7.4. A digest of the protocol:
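Rat liver S9 (pooled, male or female Sprague-Dawley, 0.5 mg/ml) was incubated with 3 µM substrate (added from a 100-fold DMSO stock). Sampling ran 0–90 min against cofactor-free controls, with UPLC quantification. CLint came from the linear part of ln(Ccompound/Ccontrol) versus time. Triplicates, 3 independent studies.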

The structures appear in SMILES notation. Where two headings read alike, the source gives them in different places.

As to `CC(C)(c1ccc(O)cc1)c1ccc(O)cc1` [BPA, bisphenol A], the “Potency comparison from BMD50 values (Figure 8)” value (“Potency comparison” below) in the data set on uterus weight response was “least potent”.

In the case of `O=c1oc2cc(O)ccc2c2oc3cc(O)ccc3c12` [COU, coumestrol], the values for the recovery in data set [1] and in data set [2] were 79% and 82%, respectively. Moreover, the unbound share (fraction unbound) – broadly, free concentration divided by total concentration – in data set [1] is 0.69 ± 0.034; in data set [2], 0.35 ± 0.07. In addition, the “Difference in Cmax between the model predictions and the in vivo kinetic data” value in data set [3] is reported as 2.2 fold.

In the case of `CC/C(=C(/CC)c1ccc(O)cc1)c1ccc(O)cc1` [DES, Diethylstilbestrol], the recovery was 79% in data set [1] and 77% in data set [2]. The fraction unbound in data set [1] stood at 0.74 ± 0.02; in data set [2], 0.48 ± 0.08. The “Potency comparison” value in the data set on uterus weight response was “most potent”.

With `C[C@]12CC[C@@H]3c4ccc(O)cc4CC[C@H]3[C@@H]1CC[C@@H]2O` [E2, 17β-estradiol], in the data set on uterus weight response, the “Potency comparison” value is given as “most potent”.

Take `C#C[C@]1(O)CC[C@H]2[C@@H]3CCc4cc(O)ccc4[C@H]3CC[C@@]21C` [EE2, 17α-ethinylestradiol]: the values for the recovery in data set [1] and in data set [2] were 86% and 80%, respectively. Further, the fraction unbound in data set [1] was 0.72 ± 0.18; in data set [2] it was 0.46 ± 0.03. For the same compound, the “Potency comparison” value in the data set with uterus weight response was “most potent”.

In the case of `O=c1c(-c2ccc(O)cc2)coc2cc(O)cc(O)c12` [GEN, genistein], the recovery stood at 88% in data set [1] and 83% in data set [2]. Moreover, the fraction unbound in data set [1] turned out to be 0.8 ± 0.04; in data set [2], 0.07 ± 0.02.

`COc1ccc(C(c2ccc(OC)cc2)C(Cl)(Cl)Cl)cc1` [MXC, methoxychlor]: the recovery in data set [1] was determined as 77%; in data set [2], 76%. In addition, the fraction unbound in data set [1] came out at 0.73 ± 0.29; in data set [2], 0.27 ± 0.04. The values for the microsomal CLint at 3 µM in data set [4] (female) and in data set [4] (male) were 313 ± 5 µL/min/mg and 448 ± 8 µL/min/mg, respectively.

(Values after publication PMC9186316 (Toxicological Sciences, 2019).)
